Assay results published in ChEMBL document CHEMBL1153954, “Promiscuous aggregate-based inhibitors promote enzyme unfolding” (J Med Chem, 2009).
Active and inactive are the calls of the source. No cut-off for these calls is given here.

Columns and labels:
AmpC (Escherichia coli) [1] = target: AmpC (Escherichia coli) (UniProt Q83TT7); test: Inhibition of Escherichia coli AmpC assessed as induction of protein unfolding measured by trypsin mediated degradation of compound-AmpC enzyme complex at 250 uM after 15 mins by gel electrophoresis
Chain of AmpC (Escherichia coli) (Q83TT7 as listed by the source): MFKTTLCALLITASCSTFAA
Method in brief: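 AmpC β-lactamase (0.5 μM) in 50 mM KPi, pH 7.0, with or without aggregator at 250 μM (1% DMSO final). Trypsin (0.01 or 0.025 mg/mL) added after 5 min. Digestion ran at room temperature for 0 min to 4 h. Samples were boiled 2 min in DTT-containing loading buffer, run on SDS-PAGE, and the β-lactamase band was scored against compound-free enzyme.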

AmpC (Escherichia coli) [2] = target: AmpC (Escherichia coli) (UniProt Q83TT7); test: Inhibition of Escherichia coli AmpC assessed as induction of protein unfolding measured by trypsin mediated degradation of compound-AmpC enzyme complex at 100 uM after 4 hrs by gel electrophoresis
Method in brief: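 AmpC (0.5 μM) was preincubated 5 min with or without 100 μM aggregator in 50 mM KPi, pH 7.0, 1% DMSO final. Trypsin (0.01 or 0.025 mg/mL) was then added, and digestion ran at room temperature for 0, 15, 30 min, 1 h or 4 h. Samples were boiled in DTT-containing loading buffer and the AmpC band was followed by SDS-PAGE.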

Compound	Activity (AmpC (Escherichia coli) [1])	Activity (AmpC (Escherichia coli) [2])
Nc1c(/N=N/c2ccc(-c3ccc(/N=N/c4cc(S(=O)(=O)O)c5ccccc5c4N)cc3)cc2)cc(S(=O)(=O)O)c2ccccc12	Active	–
COC(=O)C1=C(C)NC(C)=C(C(=O)OCCN(C)Cc2ccccc2)C1c1cccc([N+](=O)[O-])c1 (stereo not drawn)	Active	–
CCCCCCNC(=O)Nc1ccc(S(=O)(=O)Nc2ccc(CCNC[C@H](O)COc3ccc(O)cc3)cc2)cc1	–	Active
